Among the data in ChEMBL document CHEMBL4190361, “Discovery of New Selenoureido Analogues of 4-(4-Fluorophenylureido)benzenesulfonamide as Carbonic Anhydrase Inhibitors” (ACS Med Chem Lett, 2017) are Activity and Ki values, retold here.

Assay [1] concerns MDA-MB-231. Briefly: Cytotoxicity against human MDA-MB-231 cells assessed as reduction in cell viability at 30 to 100 uM after 48 hrs under normoxic condition by MTT assay. The class given is functional, cell-based. The method in brief:
(§1)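 Cells plated at 1 × 10^4/well and exposed to test agents at 30, 100 and 300 μM for 48 h, in normoxia (20% O2) or hypoxia (0.1% O2). Viability is expressed relative to untreated control set at 100%, as mean ± SEM of three experiments.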

In assay [2] the test system is MDA-MB-231. Briefly: Cytotoxicity against human MDA-MB-231 cells assessed as reduction in cell viability at 300 uM after 48 hrs under hypoxic condition by MTT assay. The class given is functional, cell-based. The method, boiled down: as §1
The test system of assay [3] is HT-29. Briefly: Cytotoxicity against human HT-29 cells assessed as reduction in cell viability at 30 to 300 uM after 48 hrs under normoxic condition by MTT assay. The class given is functional, cell-based. The method in brief:
as §1
Background: Formazan colour is commonly taken as a measure of viable cells.

Assay [4] concerns HT-29. Briefly: Cytotoxicity against human HT-29 cells assessed as reduction in cell viability at 30 to 300 uM after 48 hrs under hypoxic condition by MTT assay. The class given is functional, cell-based. The method, boiled down: as §1
The subject of assay [5] is PC-3. In words: Cytotoxicity against human PC3 cells assessed as reduction in cell viability at 30 to 300 uM after 48 hrs under normoxic condition by MTT assay. The class given is functional, cell-based. The method, boiled down:
as §1

In assay [6] the test system is MDA-MB-231. Briefly: Cytotoxicity against human MDA-MB-231 cells assessed as reduction in cell viability at 300 uM after 48 hrs under normoxic condition by MTT assay. In kind it is functional, cell-based. The method in brief:
as §1

Assay [7] deals with MDA-MB-231. In words: Cytotoxicity against human MDA-MB-231 cells assessed as reduction in cell viability at 30 to 100 uM after 48 hrs under hypoxic condition by MTT assay. The class given is functional, cell-based. The method in brief: as §1
A further assay concerns the target Carbonic anhydrase 9 (Homo sapiens, UniProt Q16790).
In assay [8] the test system is PC-3. Briefly: Cytotoxicity against human PC3 cells assessed as reduction in cell viability at 30 to 300 uM after 48 hrs under hypoxic condition by MTT assay. In kind it is functional, cell-based. The method in brief:
as §1

For assay [9], the system named is MDA-MB-231. In words: Cytotoxicity against human MDA-MB-231 cells assessed as reduction in cell viability at 30 uM after 48 hrs under normoxic condition by MTT assay. The class given is functional, cell-based. The method in brief: as §1
Assay [10] is described as follows: Gpx-like activity of the compound assessed as GSH-mediated H2O2 reduction by measuring NADPH consumption measured within 100 secs by UV spectroscopic analysis. In kind it is functional. The method in brief:
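NADPH-coupled GPx assay with GSH as substrate and H2O2 as oxidant, with glutathione reductase. Initial conditions: NADPH 0.6 mM, GSH 2.0 mM, H2O2 5 mM, GR 8 units/mL, catalyst 0.2 mM, pH 7.4 phosphate buffer, room temperature. Read-out is the absorbance decrease at 340 nm from NADPH consumption. Mean ± SD of three experiments.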

The nature of assay [11]: Gpx-like activity of the compound assessed as H2O2 reduction by measuring DTT oxidation measured within 35 mins by 1H-NMR analysis. The class given is functional. The method in brief: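 Oxidation of reduced DTT followed by 1H NMR, with DTTred and DTTox populations taken from signal integration. Catalyst loading 10%. Control run without catalyst, with (PhSe)2 as a standard comparator. T50 is the time to halve the initial DTTred. Mean ± SD of three separate experiments.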

For assay [12], the system named is PC-3. In words: Cytotoxicity against human PC3 cells assessed as reduction in cell viability at 300 uM after 48 hrs under normoxic condition by MTT assay. In kind it is functional, cell-based. The method in brief:
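PC3 human prostate cancer cells seeded at 1 × 10^4/well and exposed for 48 h under normoxia (20% O2). The same run also used hypoxia (0.1% O2). Compounds tested at 30, 100 and 300 μM. Viability is expressed relative to untreated control set at 100%. Mean ± SEM of three experiments.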

The structures appear in SMILES notation. Active and inactive are the calls of the source. No cut-off for these calls is given here.

Regarding `NS(=O)(=O)c1ccc(CCNC(=[Se])Nc2ccc(I)cc2)cc1`, the result with MDA-MB-231 [1], in the assay on MDA-MB-231 [2], with HT-29 [3], in the assay with HT-29 [4], in the assay with PC-3 [5] and in the assay on MDA-MB-231 [6] was inactive. Further, the result with MDA-MB-231 [7] and in the assay with PC-3 [8] was inactive. Further, affinity at Carbonic anhydrase 9 was put at a Ki of 54.9 nM.

For `NS(=O)(=O)c1ccc(CCNC(=[Se])Nc2cccc(C(F)(F)F)c2)cc1`, the affinity at Carbonic anhydrase 9 corresponds to a Ki of 5.8 nM.

Take `NS(=O)(=O)c1ccc(CCNC(=[Se])Nc2ccccc2Cl)cc1`: at Carbonic anhydrase 9, the Ki (commonly a dissociation constant, usually derived from enzyme kinetics or from competition with a known ligand) is 4.8 nM.

As to `NS(=O)(=O)c1ccc(CCNC(=[Se])Nc2ccc(Br)cc2)cc1`, the inhibitory constant (Ki) at Carbonic anhydrase 9 was 4.8 nM.

With `NS(=O)(=O)c1ccc(NC(=[Se])Nc2ccc(F)cc2)cc1`, the outcome in the assay with HT-29 [3] and in the assay on HT-29 [4] was inactive. For the same molecule, the result (in the assay with MDA-MB-231 [9]; with PC-3 [5]; in assay [10]; with PC-3 [8]; in assay [11]) was Active. Moreover, on Carbonic anhydrase 9, the affinity, expressed as Ki, was 63 nM.

In the case of `NS(=O)(=O)c1ccc(CCNC(=[Se])Nc2ccccc2F)cc1`, the result in the assay with MDA-MB-231 [1], in the assay on HT-29 [3], with HT-29 [4] and in the assay with MDA-MB-231 [7] was inactive. For the same molecule, the outcome in the assay with MDA-MB-231 [2], in the assay with PC-3 [5], with MDA-MB-231 [6] and in the assay with PC-3 [8] was Active. On Carbonic anhydrase 9, the affinity corresponds to a Ki of 8.7 nM.

For `NS(=O)(=O)c1ccc(CCNC(=[Se])Nc2ccc3ccccc3c2)cc1`, affinity at Carbonic anhydrase 9 was put at a Ki of 93.1 nM.

In the case of `NS(=O)(=O)c1ccc(NC(=O)Nc2ccc(F)cc2)cc1`, the result in the assay with HT-29 [3], in the assay on HT-29 [4], with MDA-MB-231 [9] and in the assay with PC-3 [12] was Active. Moreover, the result in [10] and in assay [11] was inactive.

Turning to `NS(=O)(=O)c1ccc(NC(=[Se])Nc2ccccc2)cc1`, the affinity on Carbonic anhydrase 9 corresponds to a Ki of 78.9 nM.

At Carbonic anhydrase 9, `NS(=O)(=O)c1cccc(NC(=[Se])Nc2ccc(F)cc2)c1` yielded a Ki of 97.8 nM.

As for `NS(=O)(=O)c1ccc(NC(=S)Nc2ccc(F)cc2)cc1`, the result in assay [10] and in [11] was inactive. The Ki at Carbonic anhydrase 9 was 32.1 nM.

At Carbonic anhydrase 9, `NS(=O)(=O)c1ccc(NC(=[Se])Nc2ccccc2F)cc1` displayed a Ki of 5.8 nM.

For `NS(=O)(=O)c1ccc(NC(=[Se])Nc2ccccc2Cl)cc1`, the inhibition constant Ki on Carbonic anhydrase 9 came to 3.9 nM. This Ki and that of the molecule before are within 1.5-fold of each other.

With `NS(=O)(=O)c1cccc(NC(=[Se])Nc2ccccc2)c1`, the Ki on Carbonic anhydrase 9 was determined as 330 nM.

Regarding `NS(=O)(=O)c1ccc(NC(=[Se])Nc2cccc(C(F)(F)F)c2)cc1`, at Carbonic anhydrase 9, the Ki turned out to be 15.9 nM.

The molecule `NS(=O)(=O)c1ccc(CCNC(=[Se])Nc2ccccc2)cc1` registered a Ki at Carbonic anhydrase 9 of 5.3 nM. Against the preceding molecule, the Ki is about 3-fold lower.

At Carbonic anhydrase 9, `COc1ccccc1NC(=[Se])NCCc1ccc(S(N)(=O)=O)cc1` came in with a Ki of 3.1 nM. This Ki lies about 1.7-fold lower than the previous one.
